Measured values from ChEMBL document CHEMBL3124865, “Sulfur rich 2-mercaptobenzothiazole and 1,2,3-triazole conjugates as novel antitubercular agents” (2014).
Values after ≈ are worked out from the molar mass of the structure shown.

Columns and labels:
Format in all cases: functional
[1] = tested on: Mycobacterium tuberculosis; experiment: Antimycobacterial activity against Mycobacterium tuberculosis H37Rv after 2 to 3 weeks by broth microdilution assay
In short: (§1)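 M. tuberculosis H37Rv in broth microdilution. Compounds were first screened at one fixed concentration in triplicate, and actives went on to MIC determination. Plates were incubated 2–3 weeks at 37 °C in a CO₂ incubator. MIC was read visually as the absence of growth turbidity.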

[2] = tested on: Mycobacterium tuberculosis; experiment: Bactericidal activity against Mycobacterium tuberculosis H37Rv after 20 days; settings: 480 h
In short: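 After the microdilution MIC run, 0.02 mL of H37Rv suspension from wells at MIC and higher concentrations was plated on 7H10 agar (7H11 also named). Viable counts were taken after 20 days at 37 °C. MBC is the lowest concentration that cut viable counts by at least 99% versus compound-free wells.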

[3] = tested on: Mycobacterium tuberculosis; experiment: Antimycobacterial activity against Mycobacterium tuberculosis; in short: as §1

SMILES	MIC [1] [µg/mL]	MBC [2] [µg/mL]	MIC [3] [µg/mL]
O=C(CSc1nc2ccccc2s1)N1CCCC1	< 128	–	–
Brc1ccc(-n2cc(CSc3nc4ccccc4s3)nn2)cc1	16 (≈ 39.7 µM)	–	–
O=C(CSc1nc2ccccc2s1)Nc1ccc(F)cc1	64 (≈ 201 µM)	–	–
O=C(CSc1nc2ccccc2s1)N1CCCCC1	< 128	–	–
O=C(NNC(=O)c1ccncc1)C(=O)c1c[nH]c2ccccc12	64 (≈ 208 µM)	–	–
c1cncc(-n2cc(CSc3nc4ccccc4s3)nn2)c1	16 (≈ 49.2 µM)	–	–
O=C(NN1CCOCC1)C(=O)c1c[nH]c2ccccc12	< 128	–	–
NNC(=O)c1ccncc1 [ISONIAZID]	0.125 (≈ 0.911 µM)	–	–
O=C(CSc1nc2ccccc2s1)NNC(=O)c1ccncc1	< 128	–	–
Cc1ccccc1-n1cc(CSc2nc3ccccc3s2)nn1	< 128	–	–
CN1CCN(C(=O)CSc2nc3ccccc3s2)CC1	< 128	–	–
O=C(CSc1nc2ccccc2s1)Nc1ccc(Br)cc1	< 128	–	–
O=[N+]([O-])c1cccc(-n2cc(CSc3nc4ccccc4s3)nn2)c1	8 (≈ 21.7 µM)	64 (≈ 173 µM)	–
CC1COC2(CCN(c3nc(=O)c4cc(C(F)(F)F)cc([N+](=O)[O-])c4s3)CC2)O1 (stereo not drawn)	–	–	0.001 (≈ 0.00232 µM)
Fc1ccc(-n2cc(CSc3nc4ccccc4s3)nn2)cc1	< 128	–	–
CC1(C)O[C@H]2OC(Cn3cc(CSc4nc5ccccc5s4)nn3)[C@@H]3OC(C)(C)O[C@@H]3[C@@H]2O1 (stereo partly drawn)	8 (≈ 16.3 µM)	32 (≈ 65.2 µM)	–
CO[C@H]1/C=C/O[C@@]2(C)Oc3c(C)c(O)c4c(O)c(c(/C=N/N5CCN(C)CC5)c(O)c4c3C2=O)NC(=O)/C(C)=C\C=C\[C@H](C)[C@H](O)[C@@H](C)[C@@H](O)[C@@H](C)[C@H](OC(C)=O)[C@@H]1C [RIFAMPIN]	0.06 (≈ 0.0729 µM)	–	–

SMILES	MIC [1] [µg/mL]	MBC [2] [µg/mL]	MIC [3] [µg/mL]
O=C(CSc1nc2ccccc2s1)N1CCOCC1	< 128	–	–
c1ccc(-n2cc(CSc3nc4ccccc4s3)nn2)cc1	< 128	–	–
O=[N+]([O-])c1ccc(-n2cc(CSc3nc4ccccc4s3)nn2)cc1	8 (≈ 21.7 µM)	32 (≈ 86.6 µM)	–
O=C(CSc1nc2ccccc2s1)Nc1ccccn1	64 (≈ 212 µM)	–	–
Clc1cccc(-n2cc(CSc3nc4ccccc4s3)nn2)c1	8 (≈ 22.3 µM)	> 64	–
O=C(C(=O)N1CCSCC1)c1c[nH]c2ccccc12	< 128	–	–
O=C(CSc1nc2ccccc2s1)NN1CCOCC1	< 128	–	–
Clc1ccc(-n2cc(CSc3nc4ccccc4s3)nn2)cc1	< 128	–	–
CN1CCN(C(=O)C(=O)c2c[nH]c3ccccc23)CC1	< 128	–	–
CCOc1ccc(-n2cc(CSc3nc4ccccc4s3)nn2)cc1	< 128	–	–
O=C(C(=O)N1CCCC1)c1c[nH]c2ccccc12	< 128	–	–
O=C(CSc1nc2ccccc2s1)N1CCSCC1	64 (≈ 206 µM)	–	–
O=C(CSc1nc2ccccc2s1)NCc1ccc(F)cc1	< 128	–	–
O=C(C(=O)N1CCCCC1)c1c[nH]c2ccccc12	< 128	–	–
O=C(C(=O)N1CCOCC1)c1c[nH]c2ccccc12	< 128	–	–
Clc1ccccc1-n1cc(CSc2nc3ccccc3s2)nn1	16 (≈ 44.6 µM)	–	–
CC1(C)OCC(Cn2cc(CSc3nc4ccccc4s3)nn2)O1 (stereo not drawn)	< 128	–	–
